In one assay the test system is MCF7. Briefly: Anticancer activity against human MCF7 cells assessed as reduction in cell viability after 96 hrs by MTT assay. The format is functional, cell-based. The conditions noted are these: MCF7, 96 h. The gist of the method:
(§1)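 Cancer lines grown in RPMI with 10% FBS and 1% penicillin/streptomycin, 37 C, humidified 5% CO2. Cells exposed to test agents or vehicle in RPMI/10% FBS for 96 h; viability read by MTT; IC50 as mean ± S.D., n = 6.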

In a further assay the test system is A549. Briefly: Anticancer activity against human A549 cells assessed as reduction in cell viability after 96 hrs by MTT assay. The conditions noted are these: A549, 96 h. The format is functional, cell-based. An outline of the steps:
as §1
Background: Tetrazolium assays rely on reduction of a dye to a coloured formazan, in cell work by metabolically active cells.

The test system of a further assay is HT-29. In words: Anticancer activity against human HT-29 cells assessed as reduction in cell viability after 96 hrs by MTT assay. The format is functional, cell-based. The conditions noted are these: HT-29, 96 h. The gist of the method:
as §1

The nature of assay [1]: Cytotoxicity against human F180 cells assessed as reduction in cell viability after 96 hrs by MTT assay. The format is cell-based. Conditions: F180, 96 h. An outline of the steps: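 F180 normal fibroblasts kept in MEM with 10% FBS and 1% penicillin/streptomycin at 37 C, humidified 5% CO2. Treated with test agents or vehicle in MEM/10% FBS for 96 h; viability by MTT; IC50 reported as mean ± S.D. (n = 6).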

A further assay is filed under the species Sus scrofa. In words: Inhibition of porcine brain tubulin polymerization assessed as tubulin polymerization level by measuring arbitary units at 3 uM by fluorescence analysis.

Molecules are shown by their SMILES.

Our source for the IC50 and Activity values is ChEMBL document CHEMBL4229351, “Design, synthesis and anticancer evaluation of novel spirobenzo[h]chromene and spirochromane derivatives with dual EGFR and B-RAF inhibitory activities” (Eur J Med Chem, 2018).

Broadly, the IC50 is the concentration that gives 50% inhibition.

As to `S=C(N/N=C1\CC2(CCCCC2)Oc2c1ccc1ccccc21)N1CCNCC1`, the figures for the IC50 in the assay on MCF7, with A549 and in the assay on HT-29 were 14.2 µM, 12 µM and 8.34 µM, respectively.

On to `CSC(=S)N/N=C1\CC2(CCCCC2)Oc2c1ccc1ccccc21`, for which the IC50 in the assay on MCF7 is 5.1 µM; in the assay on A549, 3.99 µM; in the assay with HT-29, 4.13 µM; in assay [1], above 40 µM.

Regarding `O=C1Nc2ccccc2/C1=N/N=C1\CC2(CCCCC2)Oc2c1ccc1ccccc21`, the IC50 in the assay with MCF7 is 5.11 µM; in the assay with A549, 11.1 µM; in the assay on HT-29, 7.67 µM; in assay [1], above 40 µM.

As for `CC[C@]1(O)C[C@H]2CN(CCc3c([nH]c4ccccc34)[C@@](C(=O)OC)(c3cc4c(cc3OC)N(C=O)[C@H]3[C@@](O)(C(=O)OC)[C@H](OC(C)=O)[C@]5(CC)C=CCN6CC[C@]43[C@@H]65)C2)C1`, the Activity in the assay listed under Sus scrofa came to 747 a.u.

In the case of `O=C(N/N=C1\CC2(CCCCC2)Oc2c1ccc1ccccc21)Nc1ccccc1`, the IC50 in the assay on MCF7 is 12 µM; with A549 it was 8.15 µM; in the assay on HT-29 it was 4.74 µM.

On to `O=C1CC2(CCCCC2)Oc2c1ccc1ccccc21`, for which the figures for the IC50 with MCF7, in the assay with A549 and in the assay with HT-29 were 10.7 µM, 10.6 µM and 6.15 µM, respectively.

With `S=C(N/N=C1\CC2(CCCCC2)Oc2c1ccc1ccccc21)NC1CCCCC1`, the IC50 was found to be 15.1 µM in the assay with MCF7, 9.14 µM in the assay with A549 and 7.44 µM in the assay with HT-29.

As for `S=C(N/N=C1\CC2(CCCCC2)Oc2c1ccc1ccccc21)N1CCOCC1`, the half-maximal inhibitory concentration (IC50) with MCF7 came out at 11.9 µM; in the assay on A549, 10.1 µM; in the assay on HT-29, 9.31 µM.

Take `O=C(N/N=C1\CC2(CCCCC2)Oc2c1ccc1ccccc21)Nc1ccc(Cl)cc1`: the IC50 was found to be 15 µM in the assay with MCF7, 9.54 µM in the assay on A549 and 7.37 µM with HT-29.

In the case of `O=C1c2ccccc2C(=O)N1/N=C1\CC2(CCCCC2)Oc2c1ccc1ccccc21`, the IC50 amounted to 12.1 µM with MCF7, 12.4 µM with A549 and 8.34 µM with HT-29.

Turning to `C#Cc1cccc(Nc2ncnc3cc(OCCOC)c(OCCOC)cc23)c1` [ERLOTINIB], the IC50 with MCF7 is above 20 µM; with A549 it was 17.3 µM; with HT-29, above 20 µM.

Take `S=C(N/N=C1\CC2(CCCCC2)Oc2c1ccc1ccccc21)N1CCCCC1`: the IC50 in the assay on MCF7 came out at 13.3 µM; in the assay with A549, 11.4 µM; in the assay on HT-29, 6.77 µM.

`Cc1ccc(NC(=O)N/N=C2\CC3(CCCCC3)Oc3c2ccc2ccccc32)cc1`: the IC50 with MCF7 came out at 9.07 µM; in the assay on A549, 8.35 µM; with HT-29, 7.09 µM.

For `N/N=C1\CC2(CCCCC2)Oc2c1ccc1ccccc21`, the figures for the IC50 in the assay on MCF7, with A549 and with HT-29 were 9.74 µM, 12.9 µM and 9.97 µM, respectively.

Consider `CN1CCN(C(=S)N/N=C2\CC3(CCCCC3)Oc3c2ccc2ccccc32)CC1`, for which the IC50 with MCF7 amounted to 11.7 µM; with A549, 10.6 µM; in the assay on HT-29, 8.17 µM.

Turning to `CC(=O)O[C@@]12CO[C@@H]1C[C@H](O)[C@@]1(C)C(=O)[C@H](O)C3=C(C)[C@@H](OC(=O)[C@H](O)[C@@H](NC(=O)OC(C)(C)C)c4ccccc4)C[C@@](O)([C@@H](OC(=O)c4ccccc4)[C@H]21)C3(C)C`, the Activity in the assay filed under Sus scrofa came to 4820 a.u.

With `CNC(=O)c1cc(Oc2ccc(NC(=O)Nc3ccc(Cl)c(C(F)(F)F)c3)cc2)ccn1` [SORAFENIB], the IC50 is 3.64 µM with MCF7, 6.21 µM in the assay with A549, 3.97 µM in the assay with HT-29 and above 40 µM in assay [1].
